# Screening data: PubChem, Johns Hopkins Ion Channel Center
# RGS4 act: RGS4 potentiators or activators, primary screen, cell-based, HEK293 M3R inducible RGS4, calcium flux; carbachol calcium flux Fluo4; active compounds read low; B-score at 10 µM; 310,000 compounds, 0.92% hits; AID 463111, 2010;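 active = B-score of the integrated calcium signal more than 4 SD below the library mean, with starting fluorescence not abnormally high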;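 also: negative B-score means reduced calcium response which marks RGS4 activation or potentiation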
#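 Material: M3R-expressing HEK293 line, RGS4 induced by doxycycline | Schedule: Overnight RGS4 induction, 30 min dye load 37 °C, 20 min compound RT | Measured by: Fluo4 fluorescence kinetic imaging of calcium | Read-out: Integrated calcium ratio converted to B score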
# MrgX1 antagonist: antagonists of human MrgX1 receptor, primary screen, HEK293 cells, Fluo-4 calcium flux. B-score at 10 µM. Mas-related G-protein coupled receptor member X1 (Homo sapiens), Q96LB2. 310,000 compounds, 1.3% hits. BAM8-22 antagonism; active compounds read low;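 active = calcium-response B-score plate-corrected more than 3 library SD below zero, starting fluorescence within 5 deviations, no agonist response on first addition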;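 also: peak minus trough fluorescence over baseline after final BAM8-22 challenge near maximal dose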
# Target sequence (Q96LB2 whole entry, looked up): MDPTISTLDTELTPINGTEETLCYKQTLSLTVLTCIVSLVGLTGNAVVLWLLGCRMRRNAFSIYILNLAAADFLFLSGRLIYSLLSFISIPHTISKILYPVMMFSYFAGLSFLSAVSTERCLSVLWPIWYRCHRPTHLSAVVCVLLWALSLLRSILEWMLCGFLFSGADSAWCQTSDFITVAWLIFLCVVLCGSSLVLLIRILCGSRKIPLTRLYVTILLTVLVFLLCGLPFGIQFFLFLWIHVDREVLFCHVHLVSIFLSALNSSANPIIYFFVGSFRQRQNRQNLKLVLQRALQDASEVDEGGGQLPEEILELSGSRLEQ
# MrgX1 PAM: positive allosteric modulators of MrgX1, primary screen, HEK293 cells, Fluo-4 calcium flux | Mas-related G-protein coupled receptor member X1 (Homo sapiens), Q96LB2 | FDSS; active compounds read high | B-score at 10 µM | 310,000 compounds, 0.63% hits;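 active = plate-corrected calcium response at least 3 library SD above typical, normal starting fluorescence, not activating the receptor alone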;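 also: compound read alongside a low EC10 to EC30 dose of BAM8-22 agonist; peak minus trough fluorescence over baseline measured at the second addition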
# MrgX1 agonist: agonists of human MrgX1 receptor, primary screen, HEK293 cells, Fluo-4 calcium flux | 310,000 compounds, 0.44% hits | B-score at 10 µM | Mas-related G-protein coupled receptor member X1 (Homo sapiens), Q96LB2 | Fluo-4 calcium fluorescence, agonist mode; active compounds read high;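 active = calcium response B-score plate-corrected fluorescence ratio at least 3 library SD, with starting fluorescence B-score inside 5 SD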
#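 times = overnight plating, then 30 min 37 °C plus 30 min room-temperature dye loading | assay system = stable human MrgX1 HEK293 cell line | input = fifteen thousand cells per well | signal = kinetic calcium dye fluorescence, Fluo-4 NW | dosing = compound delivered in addition one of three | read-out = B-scored fluorescence response ratio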
# RGS4 block: RGS4 inhibitors, primary screen, cell-based, HEK293 M3R inducible RGS4, calcium flux. B-score at 10 µM. Regulator of G-protein signaling 4 (Homo sapiens), P49798. Fluo-4 calcium flux; active compounds read high; triggered by carbachol at its EC20. 310,000 compounds, 0.45% hits;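 active = B-score, a plate-corrected calcium signal, over three deviations above library mean, with baseline fluorescence within five deviations of library mean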;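 also: RGS4 expression induced by doxycycline in cells with stable M3 receptor; B-score is computed from the integrated fluorescence ratio over baseline after carbachol; higher B-score means a larger calcium signal and so more RGS4 inhibition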
# Target sequence (P49798 whole entry, looked up): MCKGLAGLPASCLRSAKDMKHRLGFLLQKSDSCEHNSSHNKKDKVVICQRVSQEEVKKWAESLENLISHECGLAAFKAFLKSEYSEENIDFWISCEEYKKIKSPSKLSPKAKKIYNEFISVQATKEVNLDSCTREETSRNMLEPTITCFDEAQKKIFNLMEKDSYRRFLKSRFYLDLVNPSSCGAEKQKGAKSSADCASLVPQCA
# MrgX1 ant reconf: MrgX1 receptor antagonists, duplicate retest, confirmation, HEK293 cells, Fluo-4 calcium flux | shares compounds with MrgX1 antagonist | BAM8-22 calcium flux; active compounds read low | remaining BAM8-22 calcium response % of control (active compounds read low), % at 10 µM | 2,300 compounds, 19% hits | AID 602420, 2012;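 active = remaining agonist calcium response no higher than 100% minus 3 SD of agonist-only control wells, with starting fluorescence near control levels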;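 also: agonist BAM8-22 given at a near maximal EC90 to ECmax level; peak minus minimum fluorescence divided by baseline after agonist addition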
# HEK293 Ca flux: nonspecific calcium signal in parental HEK293, confirmation, counter-screen for MrgX1 antagonist project, parental HEK293 cells, Fluo-4 calcium flux; 4,000 compounds, 2% hits; fluorescence ratio F(max-min)/F0 at 10 µM; Fluo-4 calcium fluorescence, FDSS; AID 624111, 2012; shares compounds with MrgX1 antagonist;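 active = duplicate-averaged calcium fluorescence ratio at least three times the standard deviation of buffer wells, a nonspecific response in parental cells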
# HEK293 Ca counter: calcium response in parental HEK293 cells, primary screen, counter-screen for MrgX1 allosteric activator project, cell-based, Fluo-4 calcium flux, duplicate. fluorescence ratio F(max-min)/F0 at 10 µM. shares compounds with MrgX1 antagonist. Fluo-4 fluorescence ratio; active compounds read high. 4,000 compounds, 0.4% hits;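 active = calcium fluorescence ratio, averaged over duplicates, at least 3 SD of the buffer-well ratio, meaning a nonspecific response in receptor-free cells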;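 also: untransfected parental HEK293 lacking MrgX1 used as counterscreen for MrgX1 allosteric activators; fluorescence change taken during the second addition on a kinetic imager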
# HEK293 Ca cntr2: calcium response in parental HEK293 cells, primary screen, counter-screen for MrgX1 agonist project, cell-based, Fluo-4 calcium flux, duplicate, agonist mode; 4,000 compounds, 8.7% hits; shares compounds with MrgX1 antagonist; Fluo-4 calcium fluorescence (FDSS); active compounds read high; fluorescence ratio F(max-min)/F0 at 10 µM;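 active = calcium fluorescence ratio at least three times the spread of buffer wells, meaning a non-specific response in parental cells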
# * = called active by the depositor; i = inactive; nt = no result shown. Rows were chosen to be rich in hits. Some 3.5% of all compounds tested hit in one or more screens of this group.
SMILES,RGS4 act,MrgX1 antagonist,MrgX1 PAM,MrgX1 agonist,RGS4 block,MrgX1 ant reconf,HEK293 Ca flux,HEK293 Ca counter,HEK293 Ca cntr2
COC(=O)C1C(c2ccc(OC)cc2)Nc2nnc(C(F)(F)F)n2C1(C)O (stereo unspecified),i,i,i,i,i,nt,nt,nt,nt
Cc1cc(C(=O)NC2CCCCC2)c2cc(F)ccc2n1,i,i,i,i,i,nt,nt,nt,nt
CCOC(=O)c1ccc(NC(=O)CN(c2ccc(C)cc2)S(=O)(=O)c2c(C)n[nH]c2C)cc1,i,-6.2*,i,i,i,i,i,i,52*
CC1C(=O)N(Cc2cccc(F)c2)c2ccccc2N1C(=O)c1ccccc1 (stereo unspecified),i,i,i,i,i,nt,nt,nt,nt
O=C(NCc1ccccc1)C(c1ccc(F)cc1)N(C(=O)c1csnn1)c1ccccc1 (stereo unspecified),i,i,i,i,i,nt,nt,nt,nt
O=[N+]([O-])c1ccc(N2N=C(c3ccccc3)CC2c2ccccc2O)cc1 (stereo unspecified),-9.3*,-16*,i,i,i,i,0.56*,i,i
Cn1cccc1/C=C1\SC(=Nc2ccccc2)NC1=O,i,i,i,i,i,nt,nt,nt,nt
Cc1cccc(C)c1NC(=O)NC1CC2CCC(C1)N2Cc1cccs1 (stereo unspecified),i,-7.5*,i,i,i,i,i,i,i
Cc1ccc2nc(-c3ccc(N4C(=N)SC5CS(=O)(=O)CC54)cc3)sc2c1 (stereo unspecified),i,-7.3*,i,i,i,85%*,i,i,i
Oc1c(C=Nc2ccc(Cl)cn2)sc2ccccc12,i,i,i,i,i,nt,nt,nt,nt
Cc1cccc(-n2ccnc2SCC(=O)Nc2nnc(C)s2)c1,i,-7.7*,i,i,i,i,i,i,i
O=S(=O)(c1ccccc1Cl)N1CCC(O)(c2ccc3c(c2)OCO3)CC1,i,-4.9*,i,i,i,i,i,i,i
C(=N\n1cnnc1)/c1ccc2ncccc2c1,i,-4.7*,i,i,i,i,i,i,i
CS(=O)(=O)N1CCC(Oc2ccccc2C(=O)N2CCCCC2CO)CC1 (stereo unspecified),i,-4.6*,i,i,i,i,i,i,i
O=C(CCSc1ccccc1)NC(=O)COC(=O)C1CCCCC1,i,-4.6*,i,i,i,i,i,i,i
O=C(NC1CCS(=O)(=O)C1)C12CC3CC(CC(C3)C1)C2 (stereo unspecified),i,-9.4*,i,i,i,i,i,i,i
NC1=NC(c2ccccc2Cl)n2c(nc3ccccc32)N1 (stereo unspecified),i,-8.6*,i,i,i,i,i,i,i
COCCn1c(-c2ccccc2)nc2oc3cc(OC)ccc3c(=O)c2c1=O,i,i,i,i,i,nt,nt,nt,nt
COc1cc(C=Nc2ccccc2C(=O)Nc2ccccc2)cc(OC)c1OC,i,-5.5*,i,i,i,i,i,i,i
CCCOc1ccc(C(=O)NNC(=S)NC(C)=O)cc1,i,i,i,i,i,nt,nt,nt,nt
CN(Cc1ccccc1)C(=O)c1ccc2c(c1)NC(=O)C(N1CCOCC1)S2 (stereo unspecified),i,nt,nt,nt,i,nt,nt,nt,nt
Cc1cc([N+](=O)[O-])cc2c1NC(=O)C2(O)N1CCOCC1 (stereo unspecified),i,i,i,i,i,nt,nt,nt,nt
Cc1ccc(CN2CCN(Cc3ccc(-n4cccn4)cc3C)CC2CCO)cc1 (stereo unspecified),i,i,i,i,i,nt,nt,nt,nt
COc1cccc(NC(=O)CN(C)C(=O)c2cccnc2Sc2ccc(C)c(C)c2)c1,i,-7.2*,i,i,i,i,i,i,i
COC(=O)C1CSc2[nH]c(=O)sc2C1c1ccccc1 (stereo unspecified),i,-5.7*,i,i,i,i,i,i,i
SMILES,RGS4 act,MrgX1 antagonist,MrgX1 PAM,MrgX1 agonist,RGS4 block,MrgX1 ant reconf,HEK293 Ca flux,HEK293 Ca counter,HEK293 Ca cntr2
Cc1cccc(NC(=O)C(=O)C2C(=O)Nc3ccccc32)c1 (stereo unspecified),i,i,i,i,i,nt,nt,nt,nt
Cc1cccc(C(=O)NCc2nnc(SCc3ccc(F)cc3)n2C)c1,i,-4.8*,i,i,i,i,i,i,i
COc1cc(NC(=O)c2ccco2)c(OC)cc1NC(=O)Nc1ccccc1Cl,i,-5.9*,i,i,i,i,i,i,i
Cc1cc(C)cc(C(=O)NCC(=O)OCC(=O)Nc2ccc(C)cc2Br)c1,i,i,i,i,i,nt,nt,nt,nt
CCCCC(=O)Oc1c(S(=O)(=O)c2ccc(C)cc2)c(C)nn1C(C)(C)C,i,-5.2*,i,i,i,i,i,i,i
COCCn1c(=O)[nH]c(=O)c2c1nc(-c1ccc(-c3ccc(Cl)cc3[N+](=O)[O-])o1)n2Cc1ccccc1,i,i,i,i,i,nt,nt,nt,nt
CCc1noc(C)c1C(=O)N1CCCC1,i,-4.7*,i,i,i,78%*,i,i,i
CC1CCCN(C(=O)c2cn(-c3ccccc3)nc2-c2cccnc2)C1 (stereo unspecified),i,-6.8*,i,i,i,i,i,i,i
C=CCNc1ncnc2sc(SC)nc12,i,i,i,i,i,nt,nt,nt,nt
